Reference: ChEMBL document CHEMBL4808188, “Development of BET inhibitors as potential treatments for cancer: A search for structural diversity” (Bioorg Med Chem Lett, 2021)
Converted amounts (≈) assume the structure as drawn.

Experiments:
[1] = Metabolic stability in monkey liver microsomes assessed as half life measured upto 120 mins; type: ADME, Macaca mulatta, Microsome; conditions: rhesus monkey
[2] = Metabolic stability in mouse liver microsomes assessed as half life measured upto 120 mins; type: ADME, Microsome
[3] = Antitumor activity against human JJN-3R cells xenografted in mouse assessed as tumor growth inhibition at 1 mg/kg, po qd administered for 7 days beginning 8 days after tumor-cell implantation; type: functional; conditions: 168 h, time 7 day, read-out: TGI
In short: (§1)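 JJN3R multiple myeloma xenograft in mice. Oral dosing once daily for 7 days began 8 days after tumor-cell implantation, on established tumors. Read-out was % tumor growth inhibition, and the minimum efficacious dose was identified.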

[4] = Protein binding in human serum assessed as free fraction; type: ADME, cell-free
[5] = Metabolic stability in dog liver microsomes assessed as half life measured upto 120 mins; type: ADME, Canis lupus familiaris, Microsome; conditions: for half-life: liver microsomes
[6] = AUC (0 to 24 hrs) in mouse at 3 mg/kg, po measured for 24 hrs; type: ADME, organism-based; design: route oral, time 24 hrs, dose 3 mg/kg; conditions: in vivo
[7] = Solubility of the compound in phosphate buffer at pH 6.5; type: physicochemical
In short: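 Solubility measured in 50 mM phosphate buffer at pH 6.5; reported in µg/mL.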

[8] = molecular target: T1, Bromodomain-containing protein 4 (Homo sapiens, UniProt O60885); test: Inhibition of BRD4 (unknown origin) assessed as reduction in c-Myc expression
In short: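 Functional c-Myc assay with MYC expression as the read-out; IC50 in nM, reported as mean ± SEM.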

[9] = Antiproliferative activity against Velcade-resistant human JJN-3R cells assessed as reduction in cell viability; type: functional, cell-based
In short: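 Multiple myeloma cell proliferation assay in the Velcade-resistant JJN3R line; IC50 taken from proliferation.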

[10] = Antitumor activity against human JJN-3R cells xenografted in po dosed mouse assessed as tumor growth inhibition administered qd for 7 days beginning 8 days after tumor-cell implantation; type: functional; conditions: 168 h, time 7 day, read-out: MED; in short: as §1
[11] = Metabolic stability in human liver microsomes assessed as half life measured upto 120 mins; type: ADME, Microsome
[12] = Permeability of the compound at pH 7.4 by PAMPA; type: ADME; conditions: read-out: permeability
In short: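 PAMPA run at pH 7.4; permeability reported in nm/sec.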

[13] = Metabolic stability in rat liver microsomes assessed as half life measured upto 120 mins; type: ADME, Microsome
[14] = molecular target: T1, Bromodomain-containing protein 4; test: Inhibition of BRD4 (unknown origin)
In short: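 BRD4 binding assay; IC50 in nM, reported as mean ± SEM.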

[15] = Antitumor activity against human JJN-3R cells xenografted in mouse assessed as tumor growth inhibition at 4 mg/kg, po qd administered for 7 days beginning 8 days after tumor-cell implantation; type: functional; conditions: 168 h, time 7 day, read-out: TGI; in short: as §1
[16] = Antitumor activity against human JJN-3R cells xenografted in mouse assessed as tumor growth inhibition at 2 mg/kg, po qd administered for 7 days beginning 8 days after tumor-cell implantation; type: functional; conditions: 168 h, time 7 day, read-out: TGI; in short: as §1

| Structure (SMILES) | half-life [1] [min] | half-life [2] [min] | fraction unbound [4] | half-life [5] [min] | AUC(0-t) at 24 h [6] [µM·h] | solubility [7] [µg/mL] | IC50 [8] [nM] | half-life [11] [min] | Papp [12] [×10⁻⁶ cm/s] | half-life [13] [min] | IC50 [14] [nM] | t1/2 ([5]; microsomes, 2 h) [min] | inhibition in vivo at 1 mg/kg [3] [%] | IC50 [9] [nM] | minimal effective dose [10] [mg/kg] | inhibition in vivo at 4 mg/kg [15] [%] | inhibition in vivo at 2 mg/kg [16] [%] |
| --- | --- | --- | --- | --- | --- | --- | --- | --- | --- | --- | --- | --- | --- | --- | --- | --- | --- |
| Cc1nnn(C)c1-c1cnc2c3ccc(C(C)(C)O)cc3n(C(c3cnn[nH]3)C3CCOCC3)c2c1 (configuration not stated) | – | – | – | – | – | – | 210 | – | 12 | – | 27 | – | – | 710 | – | – | – |
| [2H]C([2H])([2H])c1nnn(C)c1-c1cnc2c3c(F)cc(C(C)(C)O)cc3n([C@H](c3cc(C)on3)C3CCOCC3)c2c1 | 34 | 17 | – | 71 | – | – | 2.8 | 120 | 41 | 33 | – | – | – | 3.9 | – | – | – |
| Cc1cc([C@H](C2CCOCC2)n2c3cc(C(C)(C)O)ccc3c3ncc(-c4c(C)nnn4C)cc32)no1 | 16 | 10 | – | 38 | – | – | 2.8 | 61 | 35 | 26 | 1.6 | – | – | 11 | – | – | – |
| [2H]C([2H])([2H])c1nnn(C)c1-c1cnc2c3cc(F)c(C(C)(C)O)cc3n([C@H](c3cc(C)on3)C3CCOCC3)c2c1 | 21 | 26 | – | 33 | – | – | 2.2 | 54 | 69 | 3 | 1.4 | – | – | 14 | – | – | – |
| Cc1cc([C@H](C2CCOCC2)n2c3cc(C(C)(C)O)ccc3c3ncc(-c4c(C)nnn4C)cc32)n(C)n1 | 36 | 50 | – | 52 | – | – | 7.1 | 83 | 15 | 59 | 2.3 | – | – | 55 | – | – | – |
| [2H]C([2H])([2H])c1nnn(C)c1-c1cnc2c3ccc(C(C)(C)O)c(F)c3n([C@H](c3cc(C)on3)C3CCOCC3)c2c1 | 23 | 30 | 0.16 | 52 | 8.7 | 120 (≈ 230 µM) | 3.9 | 79 | 80 | 30 | 2 | – | – | 13 | 4 | 71 | – |

Stronger by IC50 [8], values ahead:

| half-life [1] [min] | half-life [2] [min] | fraction unbound [4] | half-life [5] [min] | AUC(0-t) at 24 h [6] [µM·h] | solubility [7] [µg/mL] | IC50 [8] [nM] | half-life [11] [min] | Papp [12] [×10⁻⁶ cm/s] | half-life [13] [min] | IC50 [14] [nM] | t1/2 ([5]; microsomes, 2 h) [min] | Structure (SMILES) | inhibition in vivo at 1 mg/kg [3] [%] | IC50 [9] [nM] | minimal effective dose [10] [mg/kg] | inhibition in vivo at 4 mg/kg [15] [%] | inhibition in vivo at 2 mg/kg [16] [%] |
| --- | --- | --- | --- | --- | --- | --- | --- | --- | --- | --- | --- | --- | --- | --- | --- | --- | --- |
| 22 | 16 | 0.06 | 37 | 10.9 | 91 (≈ 170 µM) | 0.9 | 75 | 42 | 47 | 0.6 | – | [2H]C([2H])([2H])c1nnn(C)c1-c1cnc2c3ccc(C(C)(C)O)c(F)c3n([C@H](c3ncccc3F)C3CCOCC3)c2c1 | 91 | 1.7 | 1 | – | – |
| 22 | 24 | 0.04 | 36 | – | – | 1 | 79 | 27 | 48 | 0.9 | – | [2H]C([2H])([2H])c1nnn(C)c1-c1cnc2c3ccc(C(C)(C)O)cc3n([C@H](c3ncccc3F)C3CCOCC3)c2c1 | – | 3.6 | – | – | – |
| 19 | 41 | 0.01 | – | 12.6 | 4 (≈ 7.74 µM) | 2 | 52 | 69 | 46 | 0.9 | 32 | [2H]C([2H])([2H])c1nnn(C)c1-c1cnc2c3cc(F)c(C(C)(C)O)cc3n([C@H](c3ccccc3)C3CCOCC3)c2c1 | – | 6 | – | 78 | 77 |
| 37 | 30 | 0.14 | 75 | – | – | 2.1 | 64 | 26 | 33 | 1.2 | – | [2H]C([2H])([2H])c1nnn(C)c1-c1cnc2c3ccc(C(C)(C)O)cc3n([C@H](c3cc(C)on3)C3CCOCC3)c2c1 | – | 9.9 | – | – | – |
| 37 | 35 | 0.06 | 61 | – | – | 1.2 | 55 | 61 | 62 | 1 | – | [2H]C([2H])([2H])c1nnn(C)c1-c1cnc2c3ccc(C(C)(C)O)cc3n([C@H](c3ccc(Cl)cn3)C3CCOCC3)c2c1 | – | 4.8 | – | 76 | – |
